Results gathered from unrelated publications.
Lines come from different studies, so protocols differ. Converted amounts (≈) assume the structure as drawn.

Structure (SMILES) | organism | assay | system | conditions | measurement | value
O=C(O)CN1C(=O)/C(=C/c2ccc(-c3ccc(N(c4ccccc4)c4ccccc4)cc3)c3ccccc23)SC1=S | Bacillus subtilis | microbial killing, broth dilution | ATCC6633 | – | MBC | 1000 µg/mL (≈ 1750 µM)
CCOC(=O)c1c(N)csc1-c1cn(-c2ccccc2)nc1-c1ccc(C)cc1 | Bacillus subtilis | microbial killing, broth dilution | – | – | MBC | 0.25 µg/mL (≈ 0.62 µM)
O=C(O)c1nc2ccccc2c(=O)n1Cc1cn(-c2ccc([N+](=O)[O-])cc2)nn1 | Nakaseomyces glabratus | microbial growth, broth dilution | ATCC90030 | 24 h | IC50 | 432 µg/mL
O=C1NC(=S)N/C1=C\c1ccc(-c2ccc(N(c3ccccc3)c3ccccc3)cc2)c2ccccc12 | Bacillus subtilis | microbial killing, broth dilution | ATCC6633 | – | MBC | > 1000 µg/mL
O=C(O)c1cn(C2CC2)c2cc(N3CCNCC3)c(F)cc2c1=O | Bacillus subtilis | microbial killing, broth dilution | – | – | MBC | 0.5 µg/mL (≈ 1.51 µM)
CCOC(=O)c1nc2ccccc2c(=O)n1Cc1cn(-c2ccc(C(=O)O)cc2)nn1 | Nakaseomyces glabratus | microbial growth, broth dilution | ATCC90030 | 24 h | IC50 | 87.7 µg/mL
CCOC(=O)C=c1[nH]c(=O)c(=Cc2cn(-c3ccccc3)nc2-c2ccccc2)s1 | Bacillus subtilis | microbial growth, well diffusion | – | 100000 µg/mL | inhibition zone | 14 mm
O=C(O)c1nc2ccccc2c(=O)n1Cc1cn(-c2ccccc2F)nn1 | Nakaseomyces glabratus | microbial growth, broth dilution | ATCC90030 | 24 h | IC50 | 174 µg/mL
Cc1c(NC(=O)CC2=NC(=O)CS2)c(=O)n(-c2ccccc2)n1C | Bacillus subtilis | microbial killing, broth dilution | – | – | MBC | 2 µg/mL (≈ 5.81 µM)
C[C@@H]1[C@H](O)[C@@H](C)/C=C/C=C/C=C/C=C/C=C/C=C/C=C/[C@H](O[C@@H]2O[C@H](C)[C@@H](O)[C@H](N)[C@@H]2O)C[C@@H]2O[C@](O)(C[C@@H](O)C[C@@H](O)[C@H](O)CC[C@@H](O)C[C@@H](O)CC(=O)O[C@H]1C)C[C@H](O)[C@H]2C(=O)O | Cryptococcus neoformans | microbial killing | ATCC90113 | – | MFC | 1.5 µg/mL
CCCCCCC/C=C/C(=O)N1C(=O)/C(=C(\O)c2ccc(F)cc2)C(=O)C1CC(C)C (stereo not drawn) | Proteus vulgaris | microbial growth | ATCC33420 | – | MIC | > 200 µg/mL
N#CC(=Cc1ccccc1O)C1=NC(=O)C(=Cc2cn(-c3ccccc3)nc2-c2ccccc2)S1 | Bacillus subtilis | microbial growth, well diffusion | – | 100000 µg/mL | inhibition zone | 25 mm
C[C@@H](c1ncncc1F)[C@](O)(Cn1cncn1)c1ccc(F)cc1F | Acanthamoeba polyphaga | parasite growth, resazurin | – | 96 h | IC50 | 28.9 µM
Cc1ccccc1-n1cc(Cn2c(C(=O)O)nc3ccccc3c2=O)nn1 | Nakaseomyces glabratus | microbial growth, broth dilution | ATCC90030 | 24 h | IC50 | 358 µg/mL
C=CCCCCCCCCCCCC(O)CC(O)CO (stereo not drawn) | Cryptococcus neoformans | microbial growth, broth dilution | ATCC90113 | – | IC50 | > 200 µg/mL
Cc1ccc(-n2cc(Cn3c(C(=O)O)nc4ccccc4c3=O)nn2)cc1 | Nakaseomyces glabratus | microbial growth, broth dilution | ATCC90030 | 24 h | IC50 | 288 µg/mL
C[C@@H]1[C@H](O)[C@@H](C)/C=C/C=C/C=C/C=C/C=C/C=C/C=C/[C@H](O[C@@H]2O[C@H](C)[C@@H](O)[C@H](N)[C@@H]2O)C[C@@H]2O[C@](O)(C[C@@H](O)C[C@@H](O)[C@H](O)CC[C@@H](O)C[C@@H](O)CC(=O)O[C@H]1C)C[C@H](O)[C@H]2C(=O)O | Cryptococcus neoformans | microbial growth, broth dilution | ATCC90113 | – | IC50 | 0.24 µg/mL
O=C(O)c1nc2ccccc2c(=O)n1Cc1cn(-c2ccc(F)cc2)nn1 | Nakaseomyces glabratus | microbial growth, broth dilution | ATCC90030 | 24 h | IC50 | 422 µg/mL
C/C(O)=C1\C(=O)C(CC(C)C)N(C(=O)C=Cc2ccccc2)C1=O (stereo not drawn) | Proteus vulgaris | microbial growth | ATCC33420 | – | MIC | > 200 µg/mL
C[C@@H]1[C@H](O)[C@@H](C)/C=C/C=C/C=C/C=C/C=C/C=C/C=C/[C@H](O[C@@H]2O[C@H](C)[C@@H](O)[C@H](N)[C@@H]2O)C[C@@H]2O[C@](O)(C[C@@H](O)C[C@@H](O)[C@H](O)CC[C@@H](O)C[C@@H](O)CC(=O)O[C@H]1C)C[C@H](O)[C@H]2C(=O)O | Nakaseomyces glabratus | microbial killing | ATCC90030 | – | MFC | 1.35 µM
O=C(O)c1nc2ccccc2c(=O)n1Cc1cn(-c2ccccc2[N+](=O)[O-])nn1 | Nakaseomyces glabratus | microbial growth, broth dilution | ATCC90030 | 24 h | IC50 | 487 µg/mL
